# In publication PMC3809033 (Clinical pharmacology and therapeutics, 2011):
# Key:
# [1] = target: dopamine transporter (DAT) (Homo sapiens, UniProt Q01959); assay: radioligand competition binding; details: read-out: [drawing 1] / In vitro; Cheng-Prusoff; details in supplement
# In short: (§1)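 Test compound (purity >98%) was run in competition against radioligand binding at six concentrations from 10 nmol/l to 100 μmol/l to build concentration–response curves. IC50 (50% displacement of bound radioligand) was obtained by nonlinear fitting. Ki was derived with Cheng–Prusoff, using free radioligand concentration and each radioligand's KD, and expressed as pKi.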
# 5-HT2B receptor = 5-HT2B receptor (Homo sapiens, UniProt P41595); assay: radioligand competition binding; details: read-out: [drawing 1] / In vitro; Cheng-Prusoff; details in supplement
# In short: as §1
# 5-HT2A receptor = 5-HT2A receptor (Homo sapiens, UniProt P28223); assay: inositol phosphate release, antagonist mode; format: cell-based; details: receptor activated by 1 μmol/l 5-HT
# serotonin transporter = serotonin transporter (Homo sapiens, UniProt P31645); assay: radioligand competition binding; details: read-out: [drawing 1] / In vitro; Cheng-Prusoff; details in supplement
# In short: as §1
# 5-HT2C receptor = target: T1, 5-HT2C receptor (Homo sapiens, UniProt P28335); assay: radioligand competition binding; details: read-out: [drawing 1] / In vitro; Cheng-Prusoff; details in supplement
# T1 sequence (P28335 33-458): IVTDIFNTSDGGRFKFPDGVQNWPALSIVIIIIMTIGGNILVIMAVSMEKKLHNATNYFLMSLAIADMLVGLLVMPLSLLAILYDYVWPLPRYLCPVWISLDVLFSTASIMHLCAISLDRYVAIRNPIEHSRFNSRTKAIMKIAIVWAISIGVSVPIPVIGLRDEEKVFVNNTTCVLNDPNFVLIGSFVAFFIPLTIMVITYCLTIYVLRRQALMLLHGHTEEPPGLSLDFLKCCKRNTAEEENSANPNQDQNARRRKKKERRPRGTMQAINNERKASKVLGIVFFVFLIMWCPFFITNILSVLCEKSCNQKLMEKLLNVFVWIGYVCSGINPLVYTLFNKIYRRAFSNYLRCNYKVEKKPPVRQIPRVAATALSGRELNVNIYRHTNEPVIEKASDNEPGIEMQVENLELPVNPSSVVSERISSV
# In short: as §1
# 5-HT6 receptor = 5-HT6 receptor (Homo sapiens, UniProt P50406); assay: radioligand competition binding; details: read-out: [drawing 1] / In vitro; Cheng-Prusoff; details in supplement
# In short: as §1
# [2] = target: norepinephrine transporter (Homo sapiens, UniProt P23975); assay: radioligand competition binding; details: read-out: [drawing 1] / In vitro; Cheng-Prusoff; details in supplement
# In short: as §1
# 5-HT7 receptor = 5-HT7 receptor (Homo sapiens, UniProt P34969); assay: radioligand competition binding; details: read-out: [drawing 1] / In vitro; Cheng-Prusoff; details in supplement
# In short: as §1
# Sequence of 5-HT2A receptor (P28223 whole entry): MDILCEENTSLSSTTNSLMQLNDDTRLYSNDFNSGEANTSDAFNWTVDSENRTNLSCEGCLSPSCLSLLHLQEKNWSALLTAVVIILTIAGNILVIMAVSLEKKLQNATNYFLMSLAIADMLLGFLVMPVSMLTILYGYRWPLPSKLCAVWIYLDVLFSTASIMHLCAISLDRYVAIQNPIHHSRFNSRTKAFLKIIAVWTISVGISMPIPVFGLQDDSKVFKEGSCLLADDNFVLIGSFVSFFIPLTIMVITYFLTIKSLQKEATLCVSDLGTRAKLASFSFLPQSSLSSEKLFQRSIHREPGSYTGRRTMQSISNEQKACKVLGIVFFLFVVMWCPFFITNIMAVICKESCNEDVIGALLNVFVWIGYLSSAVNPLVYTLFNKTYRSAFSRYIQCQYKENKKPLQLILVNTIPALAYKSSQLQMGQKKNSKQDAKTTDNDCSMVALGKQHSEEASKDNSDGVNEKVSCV
# Sequence of serotonin transporter (P31645 whole entry): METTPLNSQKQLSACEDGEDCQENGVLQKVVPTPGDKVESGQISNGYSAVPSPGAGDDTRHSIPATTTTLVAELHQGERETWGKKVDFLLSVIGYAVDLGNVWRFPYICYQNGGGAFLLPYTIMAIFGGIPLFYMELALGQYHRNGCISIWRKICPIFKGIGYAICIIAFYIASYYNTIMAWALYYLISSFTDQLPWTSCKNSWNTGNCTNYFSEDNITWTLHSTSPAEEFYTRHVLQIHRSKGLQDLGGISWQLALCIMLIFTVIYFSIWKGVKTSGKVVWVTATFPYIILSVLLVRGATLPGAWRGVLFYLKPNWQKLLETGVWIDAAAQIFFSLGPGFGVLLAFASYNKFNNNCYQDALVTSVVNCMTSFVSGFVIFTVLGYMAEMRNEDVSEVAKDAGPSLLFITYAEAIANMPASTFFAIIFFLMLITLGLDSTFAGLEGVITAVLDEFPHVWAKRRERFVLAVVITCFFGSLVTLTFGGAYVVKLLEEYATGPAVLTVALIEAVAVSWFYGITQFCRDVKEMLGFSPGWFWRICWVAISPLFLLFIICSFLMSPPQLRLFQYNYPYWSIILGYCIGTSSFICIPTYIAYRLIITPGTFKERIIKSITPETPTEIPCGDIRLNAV
# Sequence of 5-HT7 receptor (P34969 whole entry): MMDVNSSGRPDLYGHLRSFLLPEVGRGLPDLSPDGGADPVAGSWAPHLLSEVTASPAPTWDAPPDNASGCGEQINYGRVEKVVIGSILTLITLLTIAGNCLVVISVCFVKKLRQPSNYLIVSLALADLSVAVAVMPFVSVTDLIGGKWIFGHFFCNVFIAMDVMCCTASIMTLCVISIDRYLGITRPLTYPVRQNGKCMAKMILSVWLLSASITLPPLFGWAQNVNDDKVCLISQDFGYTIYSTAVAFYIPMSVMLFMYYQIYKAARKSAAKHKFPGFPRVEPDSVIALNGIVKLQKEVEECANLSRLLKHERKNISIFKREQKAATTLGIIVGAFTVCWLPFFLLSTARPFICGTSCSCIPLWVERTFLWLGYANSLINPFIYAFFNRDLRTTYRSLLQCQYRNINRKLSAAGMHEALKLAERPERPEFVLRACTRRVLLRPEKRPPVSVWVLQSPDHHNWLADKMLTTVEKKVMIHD
# Sequence of dopamine transporter (DAT) (Q01959 whole entry): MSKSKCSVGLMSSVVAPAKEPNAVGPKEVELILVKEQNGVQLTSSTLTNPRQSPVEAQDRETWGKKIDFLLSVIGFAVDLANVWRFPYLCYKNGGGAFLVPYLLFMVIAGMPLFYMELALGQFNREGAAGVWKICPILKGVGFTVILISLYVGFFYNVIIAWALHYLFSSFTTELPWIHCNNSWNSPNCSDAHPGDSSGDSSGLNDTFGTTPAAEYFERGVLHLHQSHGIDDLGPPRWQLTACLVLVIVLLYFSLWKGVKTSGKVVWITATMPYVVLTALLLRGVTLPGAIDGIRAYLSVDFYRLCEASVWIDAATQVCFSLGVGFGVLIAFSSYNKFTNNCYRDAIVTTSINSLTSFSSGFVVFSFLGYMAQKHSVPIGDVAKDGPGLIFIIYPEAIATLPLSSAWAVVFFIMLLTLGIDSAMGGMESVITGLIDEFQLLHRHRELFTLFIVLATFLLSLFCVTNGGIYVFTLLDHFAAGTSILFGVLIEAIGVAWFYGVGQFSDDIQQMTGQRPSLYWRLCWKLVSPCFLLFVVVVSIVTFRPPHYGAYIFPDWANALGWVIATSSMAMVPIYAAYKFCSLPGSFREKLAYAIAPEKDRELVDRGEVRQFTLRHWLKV
# Sequence of 5-HT2B receptor (P41595 whole entry): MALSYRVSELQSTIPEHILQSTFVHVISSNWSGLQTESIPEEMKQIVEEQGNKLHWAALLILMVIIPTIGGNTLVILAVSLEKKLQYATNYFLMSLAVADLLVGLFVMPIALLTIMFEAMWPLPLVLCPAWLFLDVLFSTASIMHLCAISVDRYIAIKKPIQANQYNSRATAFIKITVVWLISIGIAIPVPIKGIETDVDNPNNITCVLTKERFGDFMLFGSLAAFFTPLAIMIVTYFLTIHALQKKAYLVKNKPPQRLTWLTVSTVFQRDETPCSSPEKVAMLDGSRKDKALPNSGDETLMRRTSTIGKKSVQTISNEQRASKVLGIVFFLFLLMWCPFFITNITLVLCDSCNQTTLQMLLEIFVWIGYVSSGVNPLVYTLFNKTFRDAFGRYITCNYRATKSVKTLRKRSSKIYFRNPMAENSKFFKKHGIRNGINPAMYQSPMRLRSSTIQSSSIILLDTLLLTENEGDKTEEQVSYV
# Sequence of 5-HT6 receptor (P50406 whole entry): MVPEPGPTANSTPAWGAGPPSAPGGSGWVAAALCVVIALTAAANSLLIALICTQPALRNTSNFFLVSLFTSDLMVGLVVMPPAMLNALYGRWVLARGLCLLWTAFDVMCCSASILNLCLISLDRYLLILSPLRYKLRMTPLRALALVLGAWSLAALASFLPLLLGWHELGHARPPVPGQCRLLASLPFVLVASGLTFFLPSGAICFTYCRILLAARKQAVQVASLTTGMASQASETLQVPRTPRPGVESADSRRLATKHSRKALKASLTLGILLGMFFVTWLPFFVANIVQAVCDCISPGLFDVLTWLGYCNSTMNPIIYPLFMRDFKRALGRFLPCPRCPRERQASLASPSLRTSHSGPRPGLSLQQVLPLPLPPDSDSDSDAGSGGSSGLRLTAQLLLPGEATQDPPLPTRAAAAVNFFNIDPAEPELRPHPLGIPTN
# Sequence of norepinephrine transporter (P23975 whole entry): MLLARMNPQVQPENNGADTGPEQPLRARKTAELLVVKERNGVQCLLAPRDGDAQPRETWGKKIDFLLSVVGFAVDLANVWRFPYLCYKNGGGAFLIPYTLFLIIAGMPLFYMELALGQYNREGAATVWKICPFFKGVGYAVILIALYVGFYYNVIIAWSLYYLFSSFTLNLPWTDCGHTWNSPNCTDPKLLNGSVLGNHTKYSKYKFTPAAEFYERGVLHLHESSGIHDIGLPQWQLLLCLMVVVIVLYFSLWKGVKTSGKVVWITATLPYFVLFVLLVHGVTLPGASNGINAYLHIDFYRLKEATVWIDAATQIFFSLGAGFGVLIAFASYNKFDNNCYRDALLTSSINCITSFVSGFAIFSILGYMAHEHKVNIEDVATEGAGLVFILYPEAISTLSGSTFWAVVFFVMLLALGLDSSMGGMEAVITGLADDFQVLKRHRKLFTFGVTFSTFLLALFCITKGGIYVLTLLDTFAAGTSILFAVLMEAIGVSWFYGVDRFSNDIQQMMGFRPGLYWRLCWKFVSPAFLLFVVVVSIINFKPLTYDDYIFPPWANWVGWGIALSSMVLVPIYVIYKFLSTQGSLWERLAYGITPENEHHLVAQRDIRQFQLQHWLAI
structure (smiles),measurement,setting,value
CN(C)CCC=C1c2ccccc2C=Cc2ccccc21 [cyclobenzaprine],Ki,[1],5490 nM
same,Ki,5-HT2B receptor,154 nM
same,Kb,5-HT2A receptor,28.8 ± 2.49 nM
same,Ki,serotonin transporter,108 nM
same,Ki,5-HT2C receptor,57 nM
same,Ki,5-HT6 receptor,145 nM
same,Ki,[2],36 nM
same,Ki,5-HT7 receptor,151 nM
